LANA DNA inh = blocks KSHV LANA C-terminal domain binding to DNA; MBP-C-LANA/FAM-LBS DNA binding, fluorescence polarization; 340,000 tested, 0.078% active; inhibition, % at 9 µM;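 active = highest replicate inhibition at or above 60% at 9 µM, even if other replicates fall short; inactive = all replicates below 60% inhibition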;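 note: 0% = neutral control wells and 100% = 4 µM acridine orange control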
Rtt109 HAT inh = C. albicans Rtt109 histone acetyltransferase inhibition; AID 540336; inhibition, % at 34.9 µM; purified Rtt109/Vps75, ThioGlo CoA-SH fluorescence, 4 h; 330,000 tested, 0.16% active;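 active = inhibition of at least 50% in every replicate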
DDE Tn7 FP inh = disrupts Tn7 cyclic peptide binding to fibrin D-Dimer-E complex. P02675. FP displacement of FITC-Tn7 peptide from fibrin DD(E); 0% = median of compound wells per plate. inhibition, % at 8.3 µM. 370,000 tested, 0.13% active;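 active = inhibition above the mean of compounds falling within the control limits plus 3 SD of them, cut at about 14% in these data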;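 note: 0% = plate median of compound wells and 100% = 10 µM Aha-Tn7 peptide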
Target sequence (P02675 whole entry, looked up): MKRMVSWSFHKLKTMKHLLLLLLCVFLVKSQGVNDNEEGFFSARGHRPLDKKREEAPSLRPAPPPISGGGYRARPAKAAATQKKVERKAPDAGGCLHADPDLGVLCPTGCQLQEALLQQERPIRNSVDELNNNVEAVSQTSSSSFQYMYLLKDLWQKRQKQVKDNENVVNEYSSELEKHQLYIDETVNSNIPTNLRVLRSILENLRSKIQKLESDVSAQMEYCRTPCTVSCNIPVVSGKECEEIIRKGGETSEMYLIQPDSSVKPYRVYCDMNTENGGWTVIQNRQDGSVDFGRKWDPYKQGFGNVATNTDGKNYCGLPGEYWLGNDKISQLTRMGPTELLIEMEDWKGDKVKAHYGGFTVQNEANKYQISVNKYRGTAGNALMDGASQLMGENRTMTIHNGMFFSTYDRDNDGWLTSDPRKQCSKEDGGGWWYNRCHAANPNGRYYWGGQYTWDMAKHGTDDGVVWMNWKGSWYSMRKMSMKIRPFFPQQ
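Measure: % inhibition scaled between sample-field median and high-control FP; Test system: human fibrin DD(E); Quantity: 2 µM final DD(E) protein; Doses: one dose, 8.3 µM nominal; Schedule: compound with protein 10 min, then 3 h after probe, room temperature; Detection: fluorescence polarization; Medium: Tris buffer with calcium and detergent, pH 7.8.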
DDE Tn6 FP inh = DD(E)-Tn6 binding inhibition, primary FP screen; Fibrin DD(E) TRITC-Tn6 fluorescence polarization displacement; inhibition, % at 8.3 µM; 370,000 tested, 0.21% active; AID 720509;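 active = inhibition above a per-campaign cutoff: mean of compounds within control limits plus 3 SD, cut at about 15% in these data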;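 note: 0% = median of all compound wells on the plate and 100% = blocking peptide control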
Keap1 Nrf2 FP = Keap1-Nrf2 (human) interaction inhibition; Q14145; Keap1 Kelch-Nrf2 peptide fluorescence polarization, 1536-well; inhibition, % at 9.4 µM; 340,000 tested, 0.15% active; AID 504523; in the data active = inhibition above about 12%;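 note: human Keap1 Kelch domain with fluorescein labeled Nrf2 9mer peptide probe; 0% = neutral control wells and 100% = peptide positive control; higher means more block of Keap1 binding to Nrf2 peptide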
DDE Tn6 FP ctr = DD(E)-Tn6 binding inhibition, counter-screen; shares compounds with DDE Tn6 FP inh; Fibrin DD(E), TRITC-Tn6 fluorescence polarization displacement; 0% = median of compound wells, not DMSO; inhibition, % at 8.3 µM; 680 tested, 2% active; AID 720621;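 active = inhibition above the mean of test compounds lying between the control limits plus 3 SD of those, cut at about 14% in these data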;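 note: 0% = median of compound wells and 100% = wells with Aha-Tn7 blocking peptide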
Tn6 DDE conf = DD(E)-Tn6 binding inhibition, FP confirmation; FP displacement of TRITC-Tn6 peptide from DD(E); 0% = per-plate median of test wells; 680 tested, 10% active; shares compounds with DDE Tn6 FP inh; inhibition, % at 8.3 µM;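 active = inhibition above the mean of compounds lying within the control limits plus 3 SD, cut at about 16% in these data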;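 note: 100% = high control wells holding a competing inhibitor peptide at 10 µM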
* = called active by the depositor. The list is not random: actives were taken first. Their share in the collection is about 0.6%.

For Cc1ccc(NC(=O)C(C)Sc2nnc(C)n2C)cc1 (stereo unspecified) the results were LANA DNA inh -2, Rtt109 HAT inh -5, DDE Tn7 FP inh -3, DDE Tn6 FP inh 15*, Keap1 Nrf2 FP -1, DDE Tn6 FP ctr 6 and Tn6 DDE conf 1.
For O=C(NC(=S)Nc1ccccc1)c1cc(-c2ccccc2)nc2ccccc12 the results were LANA DNA inh 1, Rtt109 HAT inh -1, DDE Tn7 FP inh 5, DDE Tn6 FP inh 21*, Keap1 Nrf2 FP -5, DDE Tn6 FP ctr 7 and Tn6 DDE conf -3.
Screening O=C(O)c1ccccc1-c1c2cc(I)c(=O)c(I)c-2oc2c(I)c(O)c(I)cc12 returned LANA DNA inh -26, Rtt109 HAT inh 1, DDE Tn7 FP inh -98, DDE Tn6 FP inh active, Keap1 Nrf2 FP -339, DDE Tn6 FP ctr -156 and Tn6 DDE conf 93*.
Screening COc1cc(NC(=O)c2cnn3c(C)cc(C)nc23)cc(OC)c1OC returned DDE Tn7 FP inh -1 and DDE Tn6 FP inh -1.
`COC(=O)[C@]12C=CCN1[C@H](c1ccccc1)c1c(c3ccccc3n1S(=O)(=O)c1ccc(C)cc1)C2` gave DDE Tn7 FP inh -9, DDE Tn6 FP inh 19*, DDE Tn6 FP ctr 2 and Tn6 DDE conf 4.
Screening CC(C)(O)C(=O)NNC(=S)Nc1cccc(C(F)(F)F)c1 returned LANA DNA inh -1, Rtt109 HAT inh 2, DDE Tn7 FP inh 5, DDE Tn6 FP inh 17*, Keap1 Nrf2 FP -1, DDE Tn6 FP ctr 3 and Tn6 DDE conf 2.
For COc1ccc(S[C@]2(C(=O)N3CCN(C(C)=O)CC3)CC(=O)N(C(=O)c3ccccc3)[C@@H]2c2ccc(OC)cc2)cc1 the results were DDE Tn7 FP inh 0 and DDE Tn6 FP inh -3.
For CCC(Sc1nc2ncccc2[nH]1)C(=O)NC1CCCC1 (stereo unspecified) the results were LANA DNA inh 0, Rtt109 HAT inh 4, DDE Tn7 FP inh -1, DDE Tn6 FP inh 18*, Keap1 Nrf2 FP -7, DDE Tn6 FP ctr 0 and Tn6 DDE conf -1.
For c1cc2ccn(CC3CC3)c2cc1-c1ccc2ccn(CC3CC3)c2c1 the results were DDE Tn7 FP inh 2 and DDE Tn6 FP inh 0.
Screening CCN1C=C(Cc2ccc(F)cc2)C2=C(C1)C(c1ccc(F)cc1)C(C#N)=C(N)O2 (stereo unspecified) returned LANA DNA inh -1, Rtt109 HAT inh 1, DDE Tn7 FP inh 8, DDE Tn6 FP inh 18*, Keap1 Nrf2 FP 2, DDE Tn6 FP ctr 9 and Tn6 DDE conf 9.
Screening CCCCCn1c(=O)[nH]c2cc(C(=O)NCCCN3CCC(C)CC3)ccc2c1=O returned LANA DNA inh 0, Rtt109 HAT inh 1, DDE Tn7 FP inh 11, DDE Tn6 FP inh 18*, Keap1 Nrf2 FP -2, DDE Tn6 FP ctr -2 and Tn6 DDE conf -8.
For CCOc1ccc(C(=O)Nc2cc(-c3nc4ccccc4[nH]3)ccc2Cl)cc1[N+](=O)[O-] the results were LANA DNA inh 1, Rtt109 HAT inh 5, DDE Tn7 FP inh 4, DDE Tn6 FP inh 25*, Keap1 Nrf2 FP -5, DDE Tn6 FP ctr -2 and Tn6 DDE conf -10.
For COC(=O)C1CN(CC(C)C)CCS(=O)(=O)N1Cc1ccc(OC)cc1 (stereo unspecified) the results were DDE Tn7 FP inh 4 and DDE Tn6 FP inh -9.
For COC(CNC(=O)[C@H](Cc1c[nH]c2ccccc12)NC1(C(=O)NCc2ccccc2)CCCCC1)OC the results were DDE Tn7 FP inh -6 and DDE Tn6 FP inh 3.
For Cc1nnc(NC(=O)c2c(-c3ccccc3)noc2C)s1 the results were LANA DNA inh -4, Rtt109 HAT inh 0, DDE Tn7 FP inh -1, DDE Tn6 FP inh 0 and Keap1 Nrf2 FP -2.
Screening COc1cc(NCCCC(C)N)c2ncccc2c1 (stereo unspecified) returned LANA DNA inh -1, Rtt109 HAT inh 0, DDE Tn7 FP inh 1, DDE Tn6 FP inh 52*, Keap1 Nrf2 FP 5, DDE Tn6 FP ctr -1 and Tn6 DDE conf 20*.
`COc1ccc(-c2cc(C(=O)Nc3ccccc3)on2)cc1` gave LANA DNA inh 0, Rtt109 HAT inh 0, DDE Tn7 FP inh -2, DDE Tn6 FP inh 22*, Keap1 Nrf2 FP -6, DDE Tn6 FP ctr 3 and Tn6 DDE conf -1.
For O=C(Cn1nnc(-c2ccccc2F)n1)Nc1ccc(F)cc1F the results were DDE Tn7 FP inh 3, DDE Tn6 FP inh 16*, DDE Tn6 FP ctr -3 and Tn6 DDE conf -4.
For NC(=O)C1(N2CCCCC2)CCN(C(=O)CSc2nc3ccccc3s2)CC1 the results were LANA DNA inh 1, Rtt109 HAT inh -5, DDE Tn7 FP inh 3, DDE Tn6 FP inh 17*, Keap1 Nrf2 FP -3, DDE Tn6 FP ctr 3 and Tn6 DDE conf 2.
Screening CN(C)c1cccc(-c2csc(N3CCC(C(N)=O)CC3)n2)c1 returned LANA DNA inh 0, Rtt109 HAT inh 3, DDE Tn7 FP inh 3, DDE Tn6 FP inh 1 and Keap1 Nrf2 FP -1.
Cc1c(C(=O)NCc2ccco2)cccc1[N+](=O)[O-] was read as LANA DNA inh 3, Rtt109 HAT inh 0, DDE Tn7 FP inh -3, DDE Tn6 FP inh -8 and Keap1 Nrf2 FP 1.
Screening Cc1csc(SCC(=O)NCc2cccc(Cl)c2)n1 returned LANA DNA inh 0, Rtt109 HAT inh -5, DDE Tn7 FP inh 1, DDE Tn6 FP inh 17*, Keap1 Nrf2 FP 0, DDE Tn6 FP ctr 1 and Tn6 DDE conf 1.
`NS(=O)(=O)c1ccc(NCc2c(F)cccc2Cl)cc1` gave LANA DNA inh 1, Rtt109 HAT inh -2, DDE Tn7 FP inh -5, DDE Tn6 FP inh -2 and Keap1 Nrf2 FP -4.
`C=CCN1C(=O)[C@@H](CC(=O)NCCCOC)[C@]2(C(=O)OC)CCCCC=C12` gave DDE Tn7 FP inh -7 and DDE Tn6 FP inh -2.
COc1ccc2ccccc2c1C=Nn1c(-c2cc(-c3ccccc3)n[nH]2)n[nH]c1=S was read as DDE Tn7 FP inh 4 and DDE Tn6 FP inh 1.
For Cc1cccc(-c2cccc3c4c([nH]c23)[C@@H]2C[C@H](N(C)C(=O)Nc3ccccc3C)[C@H]([C@H](C)O)CN2CC4)c1 the results were DDE Tn7 FP inh -4 and DDE Tn6 FP inh -3.
`O=C(O)CCN(Cc1ccccc1)S(=O)(=O)c1ccc(Cl)cc1F` gave LANA DNA inh 2, Rtt109 HAT inh -1, DDE Tn7 FP inh 4, DDE Tn6 FP inh 16*, Keap1 Nrf2 FP 4, DDE Tn6 FP ctr -1 and Tn6 DDE conf -4.

Source: PubChem
